Holding throughout (assay type): functional
Assay [1] concerns Streptococcus pyogenes. The assay can be described thus: In vitro antibacterial activity against Streptococcus pyogenes strain PIU 2548. Summed up:
(§1)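 MICs in µg/mL determined by agar dilution per NCCLS recommendations. Panel includes erythromycin-susceptible strains (S. aureus ATCC 6538P, S. pyogenes EES 61, S. pneumoniae ATCC 6303); ermA MLS_B-resistant S. aureus (A 5177 inducible, A 5278 constitutive); ermB strains (S. pyogenes 930, S. pneumoniae 5737); efflux strains (S. pyogenes PIU 2548 mefA, S. pneumoniae 5649 mefE); and β-lactamase-positive ampicillin-resistant H. influenzae DILL.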

Assay [2] concerns Streptococcus pneumoniae. The assay can be described thus: In vitro antibacterial activity against Streptococcus pneumoniae strain ATCC 6303. In a few lines:
as §1

Assay [3] has as its system Staphylococcus aureus. Kind of assay: (§2) In vivo antibacterial activity against Staphylococcus aureus strain 10649.
Assay [4] relates to Streptococcus pneumoniae. Kind of assay: In vitro antibacterial activity against Streptococcus pneumoniae strain 5737. Summed up: as §1
Assay [5] concerns Streptococcus pneumoniae. The assay can be described thus: (§3) In vivo antibacterial activity against Streptococcus pneumoniae strain 6303. In a few lines: (§4)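 Rat lung infection. Rats inoculated intratracheally with 0.5 mL bacterial suspension in 5% gastric hog mucin containing log 10⁶-10⁸ cfu. Dosed daily on days 1-3, starting 18 h post-inoculation. Lung bacterial burden measured by serial-dilution plating of lung homogenates on day 4. ED50, the dose giving a 2 log reduction versus vehicle-treated infected controls, was calculated from group means by linear regression.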

The subject of assay [6] is Streptococcus pyogenes. Kind of assay: In vitro antibacterial activity against Streptococcus pyogenes strain 930. In a few lines:
as §1

Assay [7] concerns Streptococcus pneumoniae. Kind of assay: (§5) In vivo antibacterial activity against Streptococcus pneumoniae strain 5649. Summed up:
as §4

For assay [8], the system named is Streptococcus pneumoniae. The assay can be described thus: (§6) In vivo antibacterial activity against Streptococcus pneumoniae strain 6396.
Assay [9] has as its system Streptococcus pneumoniae. The assay is described as §3. The source holds these as a separate data set.
Assay [10] deals with Streptococcus pneumoniae. Described as §6. In a few lines:
as §4
The source holds these as a separate data set.

Assay [11] deals with Staphylococcus aureus. The assay can be described thus: In vitro antibacterial activity against Staphylococcus aureus strain A 5278. Summed up:
as §1

Assay [12] relates to Staphylococcus aureus. The description is as §2. Summed up:
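Mice were inoculated intravenously with a 100-fold LD50 of the organism, then dosed by oral gavage at 1 and 5 h post-inoculation across a dose range. Survival was monitored for 7 days. ED50 is the dose giving 50% survival of treated mice over the trial.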
This is another data set of the same source.

In assay [13] the test system is Streptococcus pneumoniae. The assay is described as §5. This is another data set of the same source.
The test system of assay [14] is Streptococcus pyogenes. The assay can be described thus: In vitro antibacterial activity against Streptococcus pyogenes strain EES 61. In a few lines: as §1
Assay [15] concerns Streptococcus pyogenes. The assay can be described thus: In vivo antibacterial activity against Streptococcus pyogenes strain C203.
Assay [16] concerns Staphylococcus aureus. Kind of assay: In vitro antibacterial activity against Staphylococcus aureus strain ATCC 6538P. Summed up: as §1
In assay [17] the test system is Staphylococcus aureus. The assay can be described thus: In vitro antibacterial activity against Staphylococcus aureus strain A 5177. Summed up:
as §1

In the next assay the test system is Haemophilus influenzae. The assay can be described thus: In vitro antibacterial activity against Haemophilus influenzae strain DILL. Summed up:
as §1

In assay [18] the test system is Streptococcus pneumoniae. The assay can be described thus: In vitro antibacterial activity against Streptococcus pneumoniae strain 5649. In a few lines: as §1
Assay [19] concerns Staphylococcus aureus. Kind of assay: In vitro antibacterial activity against Staphylococcus aureus strain ATCC 6538P. In a few lines:
as §1

SMILES strings stand for the structures. Converted amounts (≈) assume the structure as drawn.

In general, ED50 refers to the midpoint of the dose-response relation. A low value points to greater potency. Turning to `CC[C@H]1OC(=O)[C@H](C)C(=O)[C@H](C)[C@@H](O[C@@H]2O[C@H](C)C[C@H](N(C)C)[C@H]2O)[C@](C)(OC)C[C@@H](C)C(=O)[C@H](C)[C@H]2N(CCCCn3cnc(-c4cccnc4)c3)C(=O)O[C@]12C` [TELITHROMYCIN], the MIC with Streptococcus pyogenes [1] is 2 µg/mL (≈ 2.46 µM); with Streptococcus pneumoniae [2], 0.004 µg/mL (≈ 0.00493 µM); against Staphylococcus aureus [3], 0.1 µg/mL (≈ 0.123 µM); in the assay on Streptococcus pneumoniae [4], 8 µg/mL (≈ 9.85 µM); in the assay with Streptococcus pyogenes [6], 8 µg/mL (≈ 9.85 µM); in the assay on Streptococcus pneumoniae [8], 0.125 µg/mL (≈ 0.154 µM). Besides, the MIC in the assay on Streptococcus pneumoniae [9] was 0.004 µg/mL (≈ 0.00493 µM); with Staphylococcus aureus [11], more than 100 µg/mL; in the assay on Streptococcus pneumoniae [13], 0.5 µg/mL (≈ 0.616 µM); in the assay with Streptococcus pyogenes [14] it was 0.004 µg/mL (≈ 0.00493 µM). Besides, the ED50 in the assay with Streptococcus pneumoniae [5] was 34.1 mg/kg; in the assay on Streptococcus pneumoniae [7], 25.8 mg/kg; with Streptococcus pneumoniae [10] it was 26.7 mg/kg; in the assay on Staphylococcus aureus [12] it was 12.5 mg/kg.

For `CC[C@H]1OC(=O)[C@H](C)[C@@H](O[C@H]2C[C@@](C)(OC)[C@@H](O)[C@H](C)O2)[C@H](C)[C@@H](O[C@@H]2O[C@H](C)C[C@H](N(C)C)[C@H]2O)[C@](C)(O)C[C@@H](C)CN(C)[C@H](C)[C@@H](O)[C@]1(C)O` [AZITHROMYCIN], the MIC in the assay on Staphylococcus aureus [3] was 0.78 µg/mL (≈ 1.04 µM); in the assay on Streptococcus pyogenes [15], 0.06 µg/mL (≈ 0.0801 µM); with Streptococcus pyogenes [15] (Streptococcus pyogenes, read-out: MIC) it was 0.06 µg/mL (≈ 0.0801 µM); against Streptococcus pneumoniae [8], more than 128 µg/mL; against Streptococcus pneumoniae [9] it was 0.12 µg/mL (≈ 0.16 µM); against Streptococcus pneumoniae [13], 16 µg/mL (≈ 21.4 µM). The ED50 in the assay with Streptococcus pyogenes [15] was 6.1 mg/kg; in the assay on Streptococcus pneumoniae [7] it was 78.7 mg/kg; in the assay on Streptococcus pneumoniae [10], more than 100 mg/kg; in the assay on Staphylococcus aureus [12] it was 24.8 mg/kg.

`CC[C@H]1OC(=O)[C@H](C)C(=O)[C@H](C)[C@@H](O[C@@H]2O[C@H](C)C[C@H](N(C)C)[C@H]2O)[C@](C)(OC/C=C/c2ccccc2)C[C@@H](C)C(=O)[C@H](C)[C@H]2NC(=O)O[C@@]21C`: the MIC against Staphylococcus aureus [16] worked out at 0.1 µg/mL (≈ 0.14 µM); against Streptococcus pyogenes [1], 0.25 µg/mL (≈ 0.35 µM); against Staphylococcus aureus [17], 0.1 µg/mL (≈ 0.14 µM); against Haemophilus influenzae, 4 µg/mL (≈ 5.6 µM); against Streptococcus pneumoniae [2], 0.03 µg/mL (≈ 0.042 µM); against Streptococcus pneumoniae [4] it was 64 µg/mL (≈ 89.5 µM). Further, the MIC in the assay with Streptococcus pneumoniae [18] was 0.25 µg/mL (≈ 0.35 µM); against Streptococcus pyogenes [6] it was 64 µg/mL (≈ 89.5 µM); against Staphylococcus aureus [11], more than 100 µg/mL; against Streptococcus pyogenes [14] it was 0.03 µg/mL (≈ 0.042 µM).

For `C=CCO[C@@]1(C)C[C@@H](C)C(=O)[C@H](C)[C@H]2NC(=O)O[C@]2(C)[C@@H](CC)OC(=O)[C@H](C)C(=O)[C@H](C)[C@H]1O[C@@H]1O[C@H](C)C[C@H](N(C)C)[C@H]1O`, the MIC is 0.78 µg/mL (≈ 1.22 µM) against Staphylococcus aureus [16]; 2 µg/mL (≈ 3.13 µM) against Streptococcus pyogenes [1]; 1.56 µg/mL (≈ 2.44 µM) with Staphylococcus aureus [17]; 64 µg/mL (≈ 100 µM) against Haemophilus influenzae; 0.5 µg/mL (≈ 0.783 µM) in the assay with Streptococcus pneumoniae [2]; more than 64 µg/mL in the assay with Streptococcus pneumoniae [4]. Also, the MIC against Streptococcus pneumoniae [18] is 0.25 µg/mL (≈ 0.391 µM); in the assay on Streptococcus pyogenes [6], more than 64 µg/mL; against Staphylococcus aureus [11], more than 100 µg/mL; against Streptococcus pyogenes [14], 0.25 µg/mL (≈ 0.391 µM).

With `C=CCO[C@@]1(C)C[C@@H](C)C(=O)[C@H](C)[C@@H](O)[C@](C)(O)[C@@H](CC)OC(=O)[C@H](C)C(=O)[C@H](C)[C@H]1O[C@@H]1O[C@H](C)C[C@H](N(C)C)[C@H]1O`, the MIC with Streptococcus pyogenes [1] was 32 µg/mL (≈ 52.1 µM); against Staphylococcus aureus [17], 50 µg/mL (≈ 81.5 µM); with Haemophilus influenzae, more than 128 µg/mL; in the assay on Streptococcus pneumoniae [2], 4 µg/mL (≈ 6.52 µM); against Staphylococcus aureus [19] it was 12.5 µg/mL (≈ 20.4 µM); in the assay with Streptococcus pneumoniae [4], more than 128 µg/mL. Also, the results for the MIC against Streptococcus pneumoniae [18], in the assay with Streptococcus pyogenes [6] and against Staphylococcus aureus [11] were 8 µg/mL (≈ 13 µM), more than 128 µg/mL and more than 100 µg/mL, respectively.

For `CC[C@H]1OC(=O)[C@H](C)C(=O)[C@H](C)[C@@H](O[C@@H]2O[C@H](C)C[C@H](N(C)C)[C@H]2O)[C@](C)(OC/C=C/c2ccccc2)C[C@@H](C)C(=O)[C@H](C)[C@@H](O)[C@]1(C)O`, the MIC against Staphylococcus aureus [16] turned out to be 1.56 µg/mL (≈ 2.26 µM); against Streptococcus pyogenes [1], 2 µg/mL (≈ 2.9 µM); against Staphylococcus aureus [17], 1.56 µg/mL (≈ 2.26 µM); in the assay on Haemophilus influenzae it was 128 µg/mL (≈ 186 µM); against Streptococcus pneumoniae [2] it was 0.25 µg/mL (≈ 0.362 µM); with Streptococcus pneumoniae [4] it was 64 µg/mL (≈ 92.8 µM). Besides, the MIC in the assay with Streptococcus pneumoniae [18] was 2 µg/mL (≈ 2.9 µM); in the assay on Streptococcus pyogenes [6], 64 µg/mL (≈ 92.8 µM); against Staphylococcus aureus [11] it was more than 100 µg/mL; against Streptococcus pyogenes [14], 0.25 µg/mL (≈ 0.362 µM).

`CC[C@H]1OC(=O)[C@H](C)C(=O)[C@H](C)[C@@H](O[C@@H]2O[C@H](C)C[C@H](N(C)C)[C@H]2O)[C@@](C)(OC/C=C/c2cnc3ccccc3c2)C[C@@H](C)C(=O)[C@H](C)[C@@H](O)[C@]1(C)O`: the MIC turned out to be 0.2 µg/mL (≈ 0.27 µM) against Staphylococcus aureus [16]; 0.1 µg/mL (≈ 0.135 µM) against Streptococcus pyogenes [1]; 0.2 µg/mL (≈ 0.27 µM) against Staphylococcus aureus [17]; 16 µg/mL (≈ 21.6 µM) in the assay on Haemophilus influenzae; 0.03 µg/mL (≈ 0.0405 µM) against Streptococcus pneumoniae [2]; 16 µg/mL (≈ 21.6 µM) in the assay with Streptococcus pneumoniae [4]. The MIC is 0.25 µg/mL (≈ 0.337 µM) with Streptococcus pneumoniae [18], 100 µg/mL (≈ 135 µM) in the assay with Streptococcus pyogenes [6], more than 100 µg/mL against Staphylococcus aureus [11] and 0.2 µg/mL (≈ 0.27 µM) in the assay on Streptococcus pyogenes [14].

Take `CC[C@H]1OC(=O)[C@H](C)[C@@H](O[C@H]2C[C@@](C)(OC)[C@@H](O)[C@H](C)O2)[C@H](C)[C@@H](O[C@@H]2O[C@H](C)C[C@H](N(C)C)[C@H]2O)[C@](C)(O)C[C@@H](C)C(=O)[C@H](C)[C@@H](O)[C@]1(C)O` [ERYTHROMYCIN]: the MIC was 32 µg/mL (≈ 43.6 µM) against Streptococcus pyogenes [1]; 6.2 µg/mL (≈ 8.45 µM) against Staphylococcus aureus [17]; 8 µg/mL (≈ 10.9 µM) against Haemophilus influenzae; 0.06 µg/mL (≈ 0.0818 µM) against Streptococcus pneumoniae [2]; more than 128 µg/mL in the assay with Streptococcus pneumoniae [4]; 16 µg/mL (≈ 21.8 µM) in the assay with Streptococcus pneumoniae [18]. In addition, the MIC in the assay with Streptococcus pyogenes [6] was more than 128 µg/mL; against Staphylococcus aureus [11] it was more than 100 µg/mL; with Streptococcus pyogenes [14] it was 0.06 µg/mL (≈ 0.0818 µM).

For `CC[C@H]1OC(=O)[C@H](C)C(=O)[C@H](C)[C@@H](O[C@@H]2O[C@H](C)C[C@H](N(C)C)[C@H]2O)[C@](C)(OCC=Cc2cnc3ccccc3c2)C[C@@H](C)C(=O)[C@H](C)[C@H]2NC(=O)O[C@@]21C` [CETHROMYCIN], the MIC is 0.05 µg/mL (≈ 0.0653 µM) in the assay with Staphylococcus aureus [16]; 0.125 µg/mL (≈ 0.163 µM) against Streptococcus pyogenes [1]; 0.05 µg/mL (≈ 0.0653 µM) against Staphylococcus aureus [17]; 2 µg/mL (≈ 2.61 µM) in the assay on Haemophilus influenzae; 0.004 µg/mL (≈ 0.00522 µM) with Streptococcus pneumoniae [2]; 0.25 µg/mL (≈ 0.326 µM) in the assay on Streptococcus pneumoniae [4]. Moreover, the MIC with Streptococcus pneumoniae [18] was 0.25 µg/mL (≈ 0.326 µM); against Streptococcus pyogenes [6], 1 µg/mL (≈ 1.31 µM); against Staphylococcus aureus [11], more than 100 µg/mL; against Streptococcus pyogenes [14], 0.004 µg/mL (≈ 0.00522 µM).

Values taken from ChEMBL document CHEMBL1132973, “Design, synthesis, and antimicrobial activity of 6-O-substituted ketolides active against resistant respiratory tract pathogens” (2000).
